{"data": "Assay results from different studies", "target": "5-hydroxytryptamine receptor 2B (HTR2B, Homo sapiens, UniProt P41595)", "note": "Protocols differ between the studies behind these lines."}
{"SMILES": "Cc1cc(NC(=O)Nc2ccc3c(ccn3C)c2)sn1", "read-out": "ligand displacement", "technique": "radioligand", "measurement": "IC50", "result": "160 nM"}
{"SMILES": "O=C1c2ccccc2CCN1CCCCN1CCN(c2cccc(Cl)c2Cl)CC1", "read-out": "ligand displacement", "technique": "radioligand", "measurement": "Ki", "result": "1.8 nM"}
{"SMILES": "CNC(=O)[C@@]12C[C@@H]1[C@@H](n1cnc3c(NCCc4ccccc4)nc(I)nc31)[C@H](O)[C@@H]2O", "read-out": "cell-free assay", "technique": "radioligand", "measurement": "Ki", "result": "117 nM"}
{"SMILES": "CC(C)c1nc2cc(OCCCCN3CCN(c4cccc5c4OCCO5)CC3)ccc2s1", "read-out": "cell-free assay", "technique": "radioligand", "measurement": "Ki", "result": "32 nM"}
{"SMILES": "CCCC[C@H](NC(=O)[C@H](C)c1c(C)[nH]c2ccc(O)cc12)c1ncc(-c2cc3ccccc3nc2OC)[nH]1", "read-out": "ligand displacement", "measurement": "IC50", "result": "740 nM"}
{"SMILES": "CCOCc1nc(O)c(-c2nnc(Cc3ccc(Cl)cn3)o2)c(O)c1-c1c(OC)cccc1OC", "read-out": "ligand displacement", "technique": "radioligand", "measurement": "IC50", "result": "> 30000 nM"}
{"SMILES": "CCOC(=O)[C@@]12C[C@@H]1[C@@H](n1cnc3c(N[C@H](C4CCC4)C4CC4)nc(I)nc31)[C@H](O)[C@@H]2O", "read-out": "calcium signal", "action": "antagonist", "measurement": "Kb", "result": "1.74 nM"}
{"SMILES": "CCCCN1CCC(COC(=O)c2ccc(N)c(OCF)c2)CC1", "read-out": "cell-free assay", "technique": "radioligand", "measurement": "Ki", "result": "> 10000 nM"}
{"SMILES": "COCCN(CCOC)C(=O)[C@@]12C[C@@H]1[C@@H](n1cnc3c(NC(C4CC4)C4CC4)nc(Cl)nc31)[C@H](O)[C@@H]2O", "read-out": "ligand displacement", "technique": "radioligand", "measurement": "Ki", "result": "1230 nM"}
{"SMILES": "Cc1ccc2cccc(N3CCN(CCCCOc4ccc5sc(C(C)C)nc5c4)CC3)c2n1", "read-out": "cell-free assay", "technique": "radioligand", "measurement": "Ki", "result": "43 nM"}
